This note sets out measurements from ChEMBL document CHEMBL4257448, “Deciphering the origins of molecular toxicity of combretastatin A4 and its glycoconjugates: interactions with major drug transporters and their safety profiles in vitro and in vivo” (Medchemcomm, 2017).

Data set [1] concerns HT-29. Nature of the data set: Cytotoxicity against human HT-29 cells assessed as reduction in cell viability after 72 hrs by MTT assay. Type of data set: functional, cell-based. Particulars: HT-29, 72 h; call rule not given here. In outline:
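HT29 cells were cultured in RPMI-1640 with glutamine and 10% FBS, seeded at 2000–7500 cells/well, and exposed for 72 h to drug in DMSO (final DMSO <0.1%). MTT was added at 0.83 mg mL−1 final and incubated overnight, then cells were lysed in SDS/HCl and read at 570 nm. Survival was expressed as percent of drug-free control; five replicate wells.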
For orientation: Tetrazolium assays rely on reduction of a dye to a coloured formazan, in cell work by metabolically active cells.

For data set [2], the target named is T1, Solute carrier organic anion transporter family member 2B1 (Homo sapiens, UniProt O94956).
T1 sequence (O94956 whole entry): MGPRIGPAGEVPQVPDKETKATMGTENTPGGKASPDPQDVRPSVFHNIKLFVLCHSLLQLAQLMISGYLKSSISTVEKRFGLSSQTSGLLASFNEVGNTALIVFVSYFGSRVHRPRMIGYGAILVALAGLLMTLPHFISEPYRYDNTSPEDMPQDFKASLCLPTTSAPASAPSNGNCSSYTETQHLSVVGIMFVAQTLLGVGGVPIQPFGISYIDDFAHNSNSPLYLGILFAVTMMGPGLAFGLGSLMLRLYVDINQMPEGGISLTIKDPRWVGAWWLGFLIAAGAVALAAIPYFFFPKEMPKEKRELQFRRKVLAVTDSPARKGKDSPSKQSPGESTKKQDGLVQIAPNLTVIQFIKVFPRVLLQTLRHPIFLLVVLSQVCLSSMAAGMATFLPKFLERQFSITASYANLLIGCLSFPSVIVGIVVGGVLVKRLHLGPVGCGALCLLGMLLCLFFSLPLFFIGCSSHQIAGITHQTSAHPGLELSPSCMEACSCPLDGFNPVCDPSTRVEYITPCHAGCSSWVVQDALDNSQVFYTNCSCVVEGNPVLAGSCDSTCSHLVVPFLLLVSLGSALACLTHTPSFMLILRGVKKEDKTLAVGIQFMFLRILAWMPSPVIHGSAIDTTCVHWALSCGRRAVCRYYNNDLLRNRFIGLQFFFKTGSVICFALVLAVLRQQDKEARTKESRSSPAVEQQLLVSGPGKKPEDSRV
Briefly: Inhibition of human OATP2B1 expressed in HEK293 cells assessed as DBF uptake after 5 mins by fluorescence assay. Type of data set: cell-based. Particulars: for inhibition (INH): human, hek293, 5 min. In outline:
(§1)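 Stably transfected HEK293 cells (human OAT1, OAT3, OCT1, OCT2, OATP1B3, OATP2B1) and mock cells were assayed 16 h after seeding in HEPES uptake buffer, pH 7.2, with fluorescent probe ± compound. Incubation was 5 min for OAT1/3 and OATPs, and 10 min for OCT1/2. Reference inhibitors were probenecid (OATs), quinine (OCTs) and rifampicin (OATPs). Uptake was stopped with ice-cold PBS and cells were lysed in Tris/Triton. Fluorescence was normalised to BCA protein; triplicates, repeated 2–3 times.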

Data set [3] relates to HEK293. Briefly: Cytotoxicity against HEK293 cells assessed as reduction in cell viability up to 200 uM after 10 mins by MTT assay. Type of data set: cell-based. The following applies: human, hek293, 10 min. In outline:
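HEK293-mock cells were exposed to 100 or 200 μM for 10 min. MTT was added at 0.83 mg mL−1 final and incubated overnight. Cells were lysed in 15% SDS/0.015 M HCl and absorbance was read at 570 nm. Viability is given as % of drug-free controls.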

Data set [4] concerns the target T2, Solute carrier organic anion transporter family member 1B3 (Homo sapiens, UniProt Q9NPD5).
T2 sequence (Q9NPD5 whole entry): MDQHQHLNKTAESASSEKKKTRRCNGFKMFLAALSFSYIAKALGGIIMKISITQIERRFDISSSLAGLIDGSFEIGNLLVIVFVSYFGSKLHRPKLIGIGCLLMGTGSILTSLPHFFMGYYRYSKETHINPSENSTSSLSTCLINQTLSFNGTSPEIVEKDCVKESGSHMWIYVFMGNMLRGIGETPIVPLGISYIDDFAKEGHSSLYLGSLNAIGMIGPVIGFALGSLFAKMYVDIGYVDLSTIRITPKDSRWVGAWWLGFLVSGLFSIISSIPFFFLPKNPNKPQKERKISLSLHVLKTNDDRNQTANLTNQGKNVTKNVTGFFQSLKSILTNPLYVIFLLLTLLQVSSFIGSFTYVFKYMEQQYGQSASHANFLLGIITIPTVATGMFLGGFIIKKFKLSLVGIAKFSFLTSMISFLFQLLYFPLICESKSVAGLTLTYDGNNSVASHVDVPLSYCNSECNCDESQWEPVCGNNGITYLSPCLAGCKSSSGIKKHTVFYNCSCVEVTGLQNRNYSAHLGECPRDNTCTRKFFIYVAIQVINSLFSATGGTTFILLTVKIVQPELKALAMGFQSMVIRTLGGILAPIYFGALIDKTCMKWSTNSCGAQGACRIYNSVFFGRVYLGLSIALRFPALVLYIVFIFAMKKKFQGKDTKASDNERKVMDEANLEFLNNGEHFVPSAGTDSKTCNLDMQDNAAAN
Nature of the data set: Inhibition of human OATP1B3 expressed in HEK293 cells assessed as FMTX uptake after 5 mins by fluorescence assay. Type of data set: cell-based. The following applies: for inhibition (INH): human, hek293, 5 min. An outline of the steps:
as §1

For data set [5], the target named is T3, Solute carrier family 22 member 6 (Homo sapiens, UniProt Q4U2R8).
T3 sequence (Q4U2R8 whole entry): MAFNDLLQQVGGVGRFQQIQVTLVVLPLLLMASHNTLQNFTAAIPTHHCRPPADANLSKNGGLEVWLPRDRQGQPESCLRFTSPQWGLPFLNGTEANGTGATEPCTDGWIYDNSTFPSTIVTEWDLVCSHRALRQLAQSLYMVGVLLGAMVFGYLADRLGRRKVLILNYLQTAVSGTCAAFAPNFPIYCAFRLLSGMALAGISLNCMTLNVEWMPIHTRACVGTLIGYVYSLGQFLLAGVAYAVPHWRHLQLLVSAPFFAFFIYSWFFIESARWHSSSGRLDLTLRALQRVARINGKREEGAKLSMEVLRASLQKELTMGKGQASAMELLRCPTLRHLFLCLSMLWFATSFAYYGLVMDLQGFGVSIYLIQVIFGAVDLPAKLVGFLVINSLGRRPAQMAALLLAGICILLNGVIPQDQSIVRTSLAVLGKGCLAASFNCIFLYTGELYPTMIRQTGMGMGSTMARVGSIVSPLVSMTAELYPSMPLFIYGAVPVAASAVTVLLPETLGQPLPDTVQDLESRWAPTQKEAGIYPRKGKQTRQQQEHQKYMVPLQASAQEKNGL
Nature of the data set: Inhibition of human OAT1 expressed in HEK293 cells assessed as 6-CF uptake after 5 mins by fluorescence assay. Type of data set: cell-based. The following applies: for inhibition (INH): human, hek293, 5 min. In outline: as §1

In general, IC50 refers to the concentration needed to halve the response being measured. For the compound `COc1ccc(/C=C\c2cc(OC)c(OC)c(OC)c2)cc1O[C@@H]1O[C@H](CO)[C@@H](O)[C@H](O)[C@H]1O`, the 50% inhibitory concentration (IC50) in data set [1] is 6.91 µM; in data set [2], greater than 200 µM; in data set [4] it was greater than 200 µM; in data set [5] it was greater than 200 µM. Moreover, the “inhibition (INH)” value in data set [2], in data set [4] and in data set [5] was “Dose-dependent effect” in each case. Also, the Activity entry in data set [3] is “Non-Toxic”.

For `COc1ccc(/C=C\c2cc(OC)c(OC)c(OC)c2)cc1O` [COMBRETASTATIN A4], the IC50 turned out to be 0.72 µM in data set [1], 12.3 µM in data set [2], 195 µM in data set [4] and 41.4 µM in data set [5]. Besides, the “inhibition (INH)” value in data set [2], in data set [4] and in data set [5] was “Dose-dependent effect” each time. The Activity entry in data set [3] is “Non-Toxic”.
